From ChEMBL document CHEMBL1140029, “Design of novel histone deacetylase inhibitors” (Bioorg Med Chem Lett, 2007)

What was measured:
Histone deacetylase 1 = Histone deacetylase 1 (Homo sapiens, UniProt Q13547); assay: Inhibition of human HDAC1 expressed in domain of SMRT
HCT-116 [1] = assay: Antiproliferative activity against HCT116 cells after 72 hrs; assay type: functional, cell-based, Homo sapiens
[2] = Volume of distribution in rhesus monkey at 1.0 mg/kg, iv; assay type: ADME, organism-based, Macaca mulatta; set-up: dose 1 mg/kg, route intravenous; conditions: in vivo
[3] = Volume of distribution in dog at 0.6 mg/kg, iv; assay type: ADME, organism-based, Canis lupus familiaris; set-up: dose 0.6 mg/kg, route intravenous; conditions: in vivo
[4] = Plasma clearance in dog at 0.6 mg/kg, iv; assay type: ADME, organism-based, Canis lupus familiaris; set-up: dose 0.6 mg/kg, route intravenous
[5] = Volume of distribution in rat at 2.0 mg/kg, iv; assay type: ADME, organism-based; set-up: dose 2 mg/kg, route intravenous; conditions: in vivo
[6] = Bioavailability in rat at 4.0 mg/kg, po; assay type: ADME, organism-based; conditions: in vivo
Histone deacetylase 2 = Histone deacetylase 2 (Homo sapiens, UniProt Q92769); assay: Inhibition of human HDAC2 expressed in domain of SMRT
[7] = Half life in dog at 1.2 mg/kg, po; assay type: ADME, organism-based, Canis lupus familiaris; set-up: dose 1.2 mg/kg, route oral; conditions: in vivo
[8] = Bioavailability in dog at 1.2 mg/kg, po; assay type: ADME, organism-based, Canis lupus familiaris; conditions: in vivo
Histone deacetylase 3 = Histone deacetylase 3 (Homo sapiens, UniProt O15379); assay: Inhibition of human HDAC3 expressed in domain of SMRT
Outline: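 C-terminal FLAG-tagged human HDAC3, co-expressed with the SMRT domain, was overexpressed in mammalian cells and purified on anti-FLAG matrix. Enzyme at 1–30 nM final was preincubated with 3× serially diluted inhibitor for 10 min at RT. Fluor-de-Lys substrate was then added for 60 min at 37 °C, followed by developer containing SAHA. Fluorescence was read at Ex 360/Em 460 nm to give IC50.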

[9] = target: T1, Protein deacetylase HDAC6 (Homo sapiens, UniProt Q9UBN7); assay: Inhibition of human HDAC6
T1 sequence (Q9UBN7 whole entry): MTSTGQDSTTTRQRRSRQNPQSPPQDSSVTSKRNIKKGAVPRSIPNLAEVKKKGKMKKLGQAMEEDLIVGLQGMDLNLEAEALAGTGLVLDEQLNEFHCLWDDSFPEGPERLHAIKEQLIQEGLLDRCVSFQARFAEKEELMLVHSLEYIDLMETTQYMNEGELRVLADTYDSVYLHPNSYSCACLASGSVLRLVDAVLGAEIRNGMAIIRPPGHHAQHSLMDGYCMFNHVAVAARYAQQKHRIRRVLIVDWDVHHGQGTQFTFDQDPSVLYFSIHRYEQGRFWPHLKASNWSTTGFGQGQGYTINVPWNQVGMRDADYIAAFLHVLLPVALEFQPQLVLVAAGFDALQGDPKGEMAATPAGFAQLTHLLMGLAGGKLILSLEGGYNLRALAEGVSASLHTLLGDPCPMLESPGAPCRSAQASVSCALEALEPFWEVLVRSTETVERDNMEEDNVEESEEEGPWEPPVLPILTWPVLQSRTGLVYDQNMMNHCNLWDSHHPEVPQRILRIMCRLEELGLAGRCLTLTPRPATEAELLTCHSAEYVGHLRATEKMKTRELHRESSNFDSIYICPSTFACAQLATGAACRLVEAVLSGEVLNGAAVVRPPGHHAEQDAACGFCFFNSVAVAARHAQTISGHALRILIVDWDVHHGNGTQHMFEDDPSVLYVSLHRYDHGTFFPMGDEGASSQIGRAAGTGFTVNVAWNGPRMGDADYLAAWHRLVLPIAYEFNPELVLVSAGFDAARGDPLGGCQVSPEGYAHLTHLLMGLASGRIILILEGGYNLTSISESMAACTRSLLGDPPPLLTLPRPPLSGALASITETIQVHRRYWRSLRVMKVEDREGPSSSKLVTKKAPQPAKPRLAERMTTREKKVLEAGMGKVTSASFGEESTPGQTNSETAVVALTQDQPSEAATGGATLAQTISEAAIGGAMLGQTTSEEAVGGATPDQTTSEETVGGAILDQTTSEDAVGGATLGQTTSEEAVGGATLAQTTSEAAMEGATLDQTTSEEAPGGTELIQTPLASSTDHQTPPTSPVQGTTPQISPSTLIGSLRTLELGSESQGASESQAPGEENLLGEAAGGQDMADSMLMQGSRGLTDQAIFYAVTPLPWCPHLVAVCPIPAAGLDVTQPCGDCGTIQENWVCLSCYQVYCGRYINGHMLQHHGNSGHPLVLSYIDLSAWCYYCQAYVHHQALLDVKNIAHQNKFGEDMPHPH
Outline: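 C-terminal FLAG-tagged human HDAC6 overexpressed in mammalian cells, anti-FLAG affinity-purified, 1–30 nM final. Inhibitor serially diluted 3-fold in DMSO from 10 mM stock, then 20-fold into assay buffer. Enzyme preincubated with compound 10 min at RT. Fluor-de-Lys substrate added, 60 min at 37 °C. Developer containing SAHA added, fluorescence read at Ex 360/Em 460 nm. IC50 reported.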

Histone deacetylase 8 = target: T2, Histone deacetylase 8 (Homo sapiens, UniProt Q9BY41); assay: Inhibition of human HDAC8
T2 sequence (Q9BY41 whole entry): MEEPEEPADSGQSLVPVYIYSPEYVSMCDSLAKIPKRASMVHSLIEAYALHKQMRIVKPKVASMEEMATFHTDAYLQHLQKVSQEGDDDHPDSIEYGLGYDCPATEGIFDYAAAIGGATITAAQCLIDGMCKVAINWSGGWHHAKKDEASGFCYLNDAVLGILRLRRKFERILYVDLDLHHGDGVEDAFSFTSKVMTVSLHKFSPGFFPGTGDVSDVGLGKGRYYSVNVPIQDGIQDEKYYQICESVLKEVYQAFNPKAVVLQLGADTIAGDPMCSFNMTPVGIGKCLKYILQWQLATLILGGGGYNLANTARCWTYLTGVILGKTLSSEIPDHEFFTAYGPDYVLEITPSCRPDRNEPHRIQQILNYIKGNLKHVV
Outline: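 HDAC8 came from the Institute for Research in Molecular Biology, Pomezia, and was used at 1–30 nM final. It was preincubated with 3× serially diluted inhibitor for 10 min at RT. Fluor-de-Lys HDAC8 substrate was added for 15 min at 37 °C, then HDAC8 developer containing SAHA. Fluorescence was read at Ex 360/Em 460 nm to give IC50.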

[10] = Plasma clearance in rhesus monkey at 1.0 mg/kg, iv; assay type: ADME, organism-based, Macaca mulatta; set-up: dose 1 mg/kg, route intravenous
[11] = Bioavailability in rhesus monkey at 2.0 mg/kg, po; assay type: ADME, organism-based, Macaca mulatta; conditions: in vivo
[12] = Half life in rat at 4.0 mg/kg, po; assay type: ADME, organism-based; set-up: dose 4 mg/kg, route oral; conditions: in vivo
[13] = Plasma clearance in rat at 2.0 mg/kg, iv; assay type: ADME, organism-based; set-up: dose 2 mg/kg, route intravenous
[14] = Half life in rhesus monkey at 2.0 mg/kg, po; assay type: ADME, organism-based, Macaca mulatta; set-up: dose 2 mg/kg, route oral; conditions: in vivo
HCT-116 [15] = assay: Antiproliferative activity against HCT116 cells after 96 hrs; assay type: functional, cell-based; conditions: Homo sapiens, HCT-116, 96 h
[16] = Homo sapiens, HCT-116, 72 h, read-out: IC50

Histone deacetylase 1, sequence (Q13547 whole entry, the tested form may be a part): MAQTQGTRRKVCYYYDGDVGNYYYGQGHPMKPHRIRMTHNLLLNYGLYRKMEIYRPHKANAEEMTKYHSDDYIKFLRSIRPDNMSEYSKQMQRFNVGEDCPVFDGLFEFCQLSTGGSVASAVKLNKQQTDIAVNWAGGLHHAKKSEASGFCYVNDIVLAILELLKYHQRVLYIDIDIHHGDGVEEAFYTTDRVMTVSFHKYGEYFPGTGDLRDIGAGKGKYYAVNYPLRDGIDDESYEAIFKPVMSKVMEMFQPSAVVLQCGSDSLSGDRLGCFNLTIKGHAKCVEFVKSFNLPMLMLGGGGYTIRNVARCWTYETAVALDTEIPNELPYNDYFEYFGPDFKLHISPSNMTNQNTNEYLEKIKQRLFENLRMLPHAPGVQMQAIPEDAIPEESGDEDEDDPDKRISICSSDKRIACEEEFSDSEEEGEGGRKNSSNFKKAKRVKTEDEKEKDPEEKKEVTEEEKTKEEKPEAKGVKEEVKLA
Histone deacetylase 3, sequence (O15379 whole entry, the tested form may be a part): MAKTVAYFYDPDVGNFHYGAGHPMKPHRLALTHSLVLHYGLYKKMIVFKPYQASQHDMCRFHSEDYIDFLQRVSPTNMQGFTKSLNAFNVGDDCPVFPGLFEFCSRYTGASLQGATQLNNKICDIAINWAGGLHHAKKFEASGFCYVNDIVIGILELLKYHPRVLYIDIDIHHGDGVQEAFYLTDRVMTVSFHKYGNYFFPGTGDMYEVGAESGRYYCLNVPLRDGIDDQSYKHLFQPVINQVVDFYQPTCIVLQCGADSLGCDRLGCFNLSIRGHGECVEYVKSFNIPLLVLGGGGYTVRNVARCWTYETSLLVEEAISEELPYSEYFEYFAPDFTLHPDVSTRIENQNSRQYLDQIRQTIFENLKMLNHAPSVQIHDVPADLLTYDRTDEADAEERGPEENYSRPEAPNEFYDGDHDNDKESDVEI
Histone deacetylase 2, sequence (Q92769 whole entry, the tested form may be a part): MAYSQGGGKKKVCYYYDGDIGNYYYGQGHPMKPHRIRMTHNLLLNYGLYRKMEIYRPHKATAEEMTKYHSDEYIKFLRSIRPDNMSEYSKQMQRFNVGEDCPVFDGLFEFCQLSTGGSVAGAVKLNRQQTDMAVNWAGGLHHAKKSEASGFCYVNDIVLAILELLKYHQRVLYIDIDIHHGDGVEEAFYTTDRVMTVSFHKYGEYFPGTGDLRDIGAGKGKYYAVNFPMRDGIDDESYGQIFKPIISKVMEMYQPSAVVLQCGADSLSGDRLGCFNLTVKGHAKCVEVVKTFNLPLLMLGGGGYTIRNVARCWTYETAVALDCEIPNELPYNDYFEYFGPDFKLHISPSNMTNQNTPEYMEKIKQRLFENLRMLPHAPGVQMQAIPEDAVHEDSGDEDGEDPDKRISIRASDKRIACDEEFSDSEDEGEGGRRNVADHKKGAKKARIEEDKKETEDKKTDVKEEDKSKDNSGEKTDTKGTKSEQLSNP

| Structure (SMILES) | IC50 (Histone deacetylase 1) [µM] | IC50 (HCT-116 [1]; [16]) [µM] | other results |
| --- | --- | --- | --- |
| CC(C(=O)Nc1ccccc1)(C(=O)Nc1ccccc1)c1ccc(C(=O)Nc2ccccc2N)cc1 | 0.198 | 2.12 |  |
| CC(Cc1ccc(C(=O)Nc2ccccc2N)cc1)(C(=O)Nc1ccccc1)C(=O)Nc1ccccc1 | 0.2 | 2.52 |  |
| CC(C)(C)c1ccc(C(=O)NO)cc1 | 0.715 |  |  |
| Nc1ccccc1NC(=O)c1ccc(C(C(=O)Nc2ccccc2)C(=O)Nc2ccccc2)cc1 | 0.036 | 0.171 | Vd [2]: 1.7 L/kg; Vd [3]: 1.8 L/kg; clearance [4]: 3 mL/min/kg; Vd [5]: 12 L/kg; bioavailability [6]: 88%; IC50 (Histone deacetylase 2): 0.313 µM; half-life [7]: 8.5 h; bioavailability [8]: 88%; IC50 (Histone deacetylase 3): 0.697 µM; IC50 [9]: > 10 µM; IC50 (Histone deacetylase 8): > 10 µM; clearance [10]: 12 mL/min/kg; bioavailability [11]: 27%; half-life [12]: 3.8 h; clearance [13]: 55 mL/min/kg; half-life [14]: 10.4 h |
| Nc1ccccc1NC(=O)c1ccc(C(C(=O)Nc2ccc(F)cc2)C(=O)Nc2ccc(F)cc2)cc1 | 0.063 |  | IC50 (HCT-116 [15]): 0.222 µM |
| CN(C(=O)C(C(=O)Nc1ccccc1)c1ccc(C(=O)Nc2ccccc2N)cc1)c1ccccc1 (stereo unspecified) | 0.196 | 1.15 |  |
| CN(C(=O)C(C(=O)N(C)c1ccccc1)c1ccc(C(=O)Nc2ccccc2N)cc1)c1ccccc1 | 7.19 |  | IC50 (HCT-116 [1]; hct-116): Not Active |
| Nc1ccccc1NC(=O)c1ccc(C(C(=O)NCCCc2ccccc2)C(=O)NCCCc2ccccc2)cc1 | 0.229 | 0.987 |  |
| Nc1ccccc1NC(=O)c1ccc(C(O)(C(=O)Nc2ccccc2)C(=O)Nc2ccccc2)cc1 | 0.094 | 0.773 |  |
| Nc1ccccc1NC(=O)c1ccc(C(C(=O)NCc2ccccc2)C(=O)NCc2ccccc2)cc1 | 0.199 | 0.596 |  |
| Nc1ccccc1NC(=O)c1ccc(C(C(=O)Nc2cccc3cccnc23)C(=O)Nc2cccc3cccnc23)cc1 | 0.103 | 1.2 |  |
| CC(=O)NO [ACETOHYDROXAMIC ACID] | 625 |  |  |
| O=C(NO)c1ccccc1 [BENZOHYDROXAMATE] | 20 |  |  |

More lines, in order of falling IC50 (Histone deacetylase 1), values ahead:

| IC50 (Histone deacetylase 1) [µM] | IC50 (HCT-116 [1]; [16]) [µM] | Structure (SMILES) | other results |
| --- | --- | --- | --- |
| 0.056 | 0.607 | Nc1ccccc1NC(=O)c1ccc(C(C(=O)Nc2cccc(F)c2)C(=O)Nc2cccc(F)c2)cc1 |  |
| 0.048 | 0.425 | Nc1ccccc1NC(=O)c1ccc(C(F)(C(=O)Nc2ccccc2)C(=O)Nc2ccccc2)cc1 |  |
| 0.047 | 0.394 | COc1ccccc1NC(=O)C(C(=O)Nc1ccccc1OC)c1ccc(C(=O)Nc2ccccc2N)cc1 |  |
| 0.047 | 0.579 | Nc1ccccc1NC(=O)c1ccc(CC(C(=O)Nc2ccccc2)C(=O)Nc2ccccc2)cc1 |  |
| 0.045 | 0.542 | Nc1ccccc1NC(=O)c1ccc(C(C(=O)Nc2cccc(N3CCOCC3)c2)C(=O)Nc2cccc(N3CCOCC3)c2)cc1 |  |
| 0.035 | 0.383 | COc1cccc(NC(=O)C(C(=O)Nc2cccc(OC)c2)c2ccc(C(=O)Nc3ccccc3N)cc2)c1 |  |
| 0.034 |  | N#Cc1cccc(NC(=O)C(C(=O)Nc2cccc(C#N)c2)c2ccc(C(=O)Nc3ccccc3N)cc2)c1 | IC50 (HCT-116 [15]): 0.5 µM |
| 0.021 | 0.22 | Nc1ccccc1NC(=O)c1ccc(C(C(=O)Nc2ccc3c(c2)OCCO3)C(=O)Nc2ccc3c(c2)OCCO3)cc1 |  |
| 0.005 |  | O=C(NO)c1ccc(C(C(=O)Nc2ccccc2)C(=O)Nc2ccccc2)cc1 |  |
